Columns and labels:
[1] = biological target: Serine/threonine-protein kinase PAK 4 (Homo sapiens) (UniProt O96013); assay: Inhibition of human recombinant PAK4 at 1 uM using Ulight-RRRSLLE as substrate measured after 30 mins in presence of ATP by LANCE assay relative to control
Procedure, shortened: (§1)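 Kinase panel run by an outside provider (Eurofins Cerep) in a LANCE assay, single test concentration of 1 µM, results as percent inhibition.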

[2] = Ratio of drug concentration in RjOrl:Swiss CD-1 mouse brain at 10 mg/kg, iv to IC50 for p38alpha MAPK (unknown origin); type: ADME, organism-based; details: in vivo
Procedure, shortened: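 Adult male mice received a single 10 mg/kg intravenous dose. After the final plasma sample at 2 h, the mice were sacrificed and brains dissected. Brain concentration was measured by LC-MS and related to the in vitro IC50 values for GSK3β and p38α.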

[3] = biological target: Rho-associated protein kinase 1 (Homo sapiens) (UniProt Q13464); assay: Inhibition of human recombinant ROCK1 at 1 uM using Ulight-RRRSLLE as substrate measured after 20 mins in presence of ATP by LANCE assay relative to control; procedure, shortened: as §1
Sequence of Rho-associated protein kinase 1 (Homo sapiens) (Q13464 2-1354 limits assumed): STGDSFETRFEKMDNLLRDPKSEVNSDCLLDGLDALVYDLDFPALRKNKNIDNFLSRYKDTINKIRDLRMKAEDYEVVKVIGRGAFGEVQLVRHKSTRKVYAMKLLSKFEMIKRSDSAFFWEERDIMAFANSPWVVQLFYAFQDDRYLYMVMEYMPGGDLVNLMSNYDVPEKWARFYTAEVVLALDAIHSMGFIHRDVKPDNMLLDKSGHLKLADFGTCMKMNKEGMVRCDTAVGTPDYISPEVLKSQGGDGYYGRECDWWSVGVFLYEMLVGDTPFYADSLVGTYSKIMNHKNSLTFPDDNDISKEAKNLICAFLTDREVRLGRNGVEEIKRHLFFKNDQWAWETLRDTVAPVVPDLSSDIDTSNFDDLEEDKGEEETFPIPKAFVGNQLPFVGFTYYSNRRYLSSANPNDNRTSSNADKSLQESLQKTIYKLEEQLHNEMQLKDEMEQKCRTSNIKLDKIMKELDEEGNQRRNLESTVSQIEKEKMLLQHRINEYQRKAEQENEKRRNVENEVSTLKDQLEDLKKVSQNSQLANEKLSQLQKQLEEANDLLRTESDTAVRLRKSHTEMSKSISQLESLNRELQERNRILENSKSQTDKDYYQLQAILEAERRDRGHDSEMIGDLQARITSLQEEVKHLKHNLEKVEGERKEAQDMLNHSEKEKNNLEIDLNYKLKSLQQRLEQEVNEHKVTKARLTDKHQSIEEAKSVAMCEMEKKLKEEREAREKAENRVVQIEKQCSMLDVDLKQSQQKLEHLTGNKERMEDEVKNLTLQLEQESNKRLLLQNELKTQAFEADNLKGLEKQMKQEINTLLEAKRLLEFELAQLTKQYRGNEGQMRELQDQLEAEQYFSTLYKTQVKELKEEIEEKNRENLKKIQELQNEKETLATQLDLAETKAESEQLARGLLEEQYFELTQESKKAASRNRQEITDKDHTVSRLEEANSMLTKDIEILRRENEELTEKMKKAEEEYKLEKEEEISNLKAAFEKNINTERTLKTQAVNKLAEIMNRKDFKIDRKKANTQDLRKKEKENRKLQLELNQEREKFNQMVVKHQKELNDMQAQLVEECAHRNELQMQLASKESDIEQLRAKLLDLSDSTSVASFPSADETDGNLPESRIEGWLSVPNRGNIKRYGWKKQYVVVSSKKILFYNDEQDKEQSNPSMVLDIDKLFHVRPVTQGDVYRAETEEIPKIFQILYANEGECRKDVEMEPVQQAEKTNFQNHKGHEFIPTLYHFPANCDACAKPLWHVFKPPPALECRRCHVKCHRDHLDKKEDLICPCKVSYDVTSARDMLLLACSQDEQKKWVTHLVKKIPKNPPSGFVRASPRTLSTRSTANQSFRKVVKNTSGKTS

Sequence of Serine/threonine-protein kinase PAK 4 (Homo sapiens) (O96013 whole entry, looked up): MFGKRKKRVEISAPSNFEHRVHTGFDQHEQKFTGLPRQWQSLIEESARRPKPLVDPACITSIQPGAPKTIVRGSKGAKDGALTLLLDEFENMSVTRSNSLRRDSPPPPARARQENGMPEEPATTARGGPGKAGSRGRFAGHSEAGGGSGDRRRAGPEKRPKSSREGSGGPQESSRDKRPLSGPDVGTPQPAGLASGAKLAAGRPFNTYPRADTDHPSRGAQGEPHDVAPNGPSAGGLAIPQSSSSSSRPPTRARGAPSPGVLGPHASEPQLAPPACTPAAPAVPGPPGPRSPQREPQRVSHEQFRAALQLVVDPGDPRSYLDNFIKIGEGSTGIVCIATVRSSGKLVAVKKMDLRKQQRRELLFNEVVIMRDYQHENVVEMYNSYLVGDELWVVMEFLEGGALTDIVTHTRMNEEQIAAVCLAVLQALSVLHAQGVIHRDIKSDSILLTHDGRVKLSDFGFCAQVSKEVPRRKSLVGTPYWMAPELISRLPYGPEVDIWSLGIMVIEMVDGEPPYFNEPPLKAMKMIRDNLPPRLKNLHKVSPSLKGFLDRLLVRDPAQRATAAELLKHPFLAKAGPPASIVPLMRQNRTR

CCc1nc(-c2ccc(F)cc2)c(-c2ccnc(NC(=O)C3CC3)c2)[nH]1
inhibition [1]: 4.82% | Ratio [2]: 2.5 | inhibition [3]: -8.13%
